Legend:
[1] = test system: GPCRs, ion channels, nuclear receptors, transporters; test: lead profiling receptor screen; type: binding; conditions: 10 μM
hERG = hERG (Homo sapiens, UniProt Q12809); test: hERG electrophysiology; type: cell-based
CYP1A2 = biological target: T1, CYP1A2 (Homo sapiens, UniProt P05177); test: CYP inhibition, LC–MS/MS assay in human liver microsomes; type: in vitro ADME; conditions: pooled human liver microsomes, probe ethoxyresorufin
T1 sequence (P05177 1-516): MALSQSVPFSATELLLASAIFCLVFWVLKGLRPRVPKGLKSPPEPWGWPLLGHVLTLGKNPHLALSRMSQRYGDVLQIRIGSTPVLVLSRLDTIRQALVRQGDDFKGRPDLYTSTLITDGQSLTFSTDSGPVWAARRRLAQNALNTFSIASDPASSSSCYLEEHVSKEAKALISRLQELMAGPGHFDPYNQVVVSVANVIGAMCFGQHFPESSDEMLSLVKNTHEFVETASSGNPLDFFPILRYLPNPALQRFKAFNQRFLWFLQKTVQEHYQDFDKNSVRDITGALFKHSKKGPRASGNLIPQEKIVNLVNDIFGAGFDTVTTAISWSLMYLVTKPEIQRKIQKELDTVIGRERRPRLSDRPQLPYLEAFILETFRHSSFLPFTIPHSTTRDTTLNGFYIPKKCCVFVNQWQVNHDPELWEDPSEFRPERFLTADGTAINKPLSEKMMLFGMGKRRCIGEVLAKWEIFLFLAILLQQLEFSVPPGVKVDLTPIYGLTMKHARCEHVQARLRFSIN
Method in brief: (§1)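 Follow-up CYP panel in pooled human liver microsomes with CYP-specific probe substrates; CYP-specific metabolites quantified by LC-MS/MS. Test compound at 10 μM. Percent inhibition reported.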

CYP2C9 [2] = biological target: T2, CYP2C9 (Homo sapiens, UniProt P11712); test: as above; type: in vitro ADME; conditions: pooled human liver microsomes, probe tolbutamide
Method in brief: as §1

CYP2C19 = CYP2C19 (Homo sapiens, UniProt P33261); test: as above; type: in vitro ADME; conditions: pooled human liver microsomes, probe S-mephenytoin
Method in brief: as §1

CYP2D6 = CYP2D6 (Homo sapiens, UniProt P10635); test: as above; type: in vitro ADME; conditions: pooled human liver microsomes, probe bufuralol
Method in brief: as §1

CYP3A4 = CYP3A4 (Homo sapiens, UniProt P08684); test: as above; type: in vitro ADME; conditions: pooled human liver microsomes, probe midazolam
Method in brief: as §1

CYP2C9 [3] = biological target: T2, CYP2C9; type: in vitro ADME
Method in brief: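 Pooled human liver microsomes preincubated with test compound for 30 min, with and without an NADPH-generating system, then incubated with diclofenac as the CYP2C9 marker substrate. IC50 derived.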

[4] = in vivo metabolism after single oral dose, plasma; design: species or system rat; conditions: S7958 30 mg/kg bw oral
[5] = test system: S. typhimurium strains TA98, TA100, TA1535, TA1537 and E. coli strain WP2 uvrA; test: bacterial reverse mutation test; type: cell-based, Salmonella typhimurium, Escherichia coli; conditions: 50–5000 μg/plate, plate incorporation and pre-incubation, ±S9
[6] = 28-day subacute toxicity study, diet; type: in vivo, rat; conditions: 28 days
Method in brief: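 Diet admix given for 28 consecutive days to Crl:CD(SD) rats, 10/sex/group, at 10, 30 or 100 mg/kg bw/day. H&E-stained paraffin sections of tissues examined microscopically for all control and high-dose (100 mg/kg bw/day) animals.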

[7] = proof of exposure in 28-day study, plasma concentrations; type: in vivo, rat; conditions: for concentration at 29 day: Crl:CD(SD) (Sprague-Dawley), rat, plasma (peripheral blood), oral; for Hepatic Portal Vein Blood Mean Conc. / Hepatic Portal Vein Blood Mean Conc. Ratio: necropsy
Method in brief: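 In the 28-day dietary study (10, 30, 100 mg/kg bw/day), plasma test compound measured in peripheral blood taken at 06:00 h GMT on Day 29. Hepatic portal vein blood was sampled from the same animals at necropsy.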

[8] = JECFA SPET dietary exposure estimate; design: species or system human; conditions: 28- and 90-day toxicology studies
[9] = biological target: human bitter receptor hTAS2R8; conditions: antagonist; cited from earlier work

T2 sequence (P11712 whole entry): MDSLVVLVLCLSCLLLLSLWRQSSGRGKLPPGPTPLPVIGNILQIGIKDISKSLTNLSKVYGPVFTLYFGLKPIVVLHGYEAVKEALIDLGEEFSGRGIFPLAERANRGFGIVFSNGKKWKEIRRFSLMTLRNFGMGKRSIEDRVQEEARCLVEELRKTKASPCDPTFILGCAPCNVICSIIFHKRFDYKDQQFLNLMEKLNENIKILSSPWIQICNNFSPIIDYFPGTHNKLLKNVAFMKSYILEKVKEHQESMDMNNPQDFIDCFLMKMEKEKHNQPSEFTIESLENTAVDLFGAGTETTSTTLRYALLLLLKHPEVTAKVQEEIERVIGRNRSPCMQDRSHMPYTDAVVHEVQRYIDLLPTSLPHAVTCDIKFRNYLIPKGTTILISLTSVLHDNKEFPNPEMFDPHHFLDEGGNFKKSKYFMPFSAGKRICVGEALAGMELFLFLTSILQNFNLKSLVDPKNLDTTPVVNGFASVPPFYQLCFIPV
CYP2C19, sequence (P33261 whole entry): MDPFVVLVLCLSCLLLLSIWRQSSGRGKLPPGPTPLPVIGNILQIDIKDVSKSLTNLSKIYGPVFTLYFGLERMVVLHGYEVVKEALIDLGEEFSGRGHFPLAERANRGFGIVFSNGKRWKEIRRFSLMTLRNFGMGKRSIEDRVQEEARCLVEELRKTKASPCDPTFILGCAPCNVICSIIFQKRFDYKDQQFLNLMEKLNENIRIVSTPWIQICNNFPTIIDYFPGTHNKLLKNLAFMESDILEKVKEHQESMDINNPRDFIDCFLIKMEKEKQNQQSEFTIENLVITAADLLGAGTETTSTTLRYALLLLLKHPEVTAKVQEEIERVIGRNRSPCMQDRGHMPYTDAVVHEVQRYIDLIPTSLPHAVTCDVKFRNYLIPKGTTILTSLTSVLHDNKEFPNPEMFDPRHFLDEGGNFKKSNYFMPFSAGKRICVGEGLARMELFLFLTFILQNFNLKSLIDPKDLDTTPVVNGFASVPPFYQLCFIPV
hERG, sequence (Q12809 whole entry): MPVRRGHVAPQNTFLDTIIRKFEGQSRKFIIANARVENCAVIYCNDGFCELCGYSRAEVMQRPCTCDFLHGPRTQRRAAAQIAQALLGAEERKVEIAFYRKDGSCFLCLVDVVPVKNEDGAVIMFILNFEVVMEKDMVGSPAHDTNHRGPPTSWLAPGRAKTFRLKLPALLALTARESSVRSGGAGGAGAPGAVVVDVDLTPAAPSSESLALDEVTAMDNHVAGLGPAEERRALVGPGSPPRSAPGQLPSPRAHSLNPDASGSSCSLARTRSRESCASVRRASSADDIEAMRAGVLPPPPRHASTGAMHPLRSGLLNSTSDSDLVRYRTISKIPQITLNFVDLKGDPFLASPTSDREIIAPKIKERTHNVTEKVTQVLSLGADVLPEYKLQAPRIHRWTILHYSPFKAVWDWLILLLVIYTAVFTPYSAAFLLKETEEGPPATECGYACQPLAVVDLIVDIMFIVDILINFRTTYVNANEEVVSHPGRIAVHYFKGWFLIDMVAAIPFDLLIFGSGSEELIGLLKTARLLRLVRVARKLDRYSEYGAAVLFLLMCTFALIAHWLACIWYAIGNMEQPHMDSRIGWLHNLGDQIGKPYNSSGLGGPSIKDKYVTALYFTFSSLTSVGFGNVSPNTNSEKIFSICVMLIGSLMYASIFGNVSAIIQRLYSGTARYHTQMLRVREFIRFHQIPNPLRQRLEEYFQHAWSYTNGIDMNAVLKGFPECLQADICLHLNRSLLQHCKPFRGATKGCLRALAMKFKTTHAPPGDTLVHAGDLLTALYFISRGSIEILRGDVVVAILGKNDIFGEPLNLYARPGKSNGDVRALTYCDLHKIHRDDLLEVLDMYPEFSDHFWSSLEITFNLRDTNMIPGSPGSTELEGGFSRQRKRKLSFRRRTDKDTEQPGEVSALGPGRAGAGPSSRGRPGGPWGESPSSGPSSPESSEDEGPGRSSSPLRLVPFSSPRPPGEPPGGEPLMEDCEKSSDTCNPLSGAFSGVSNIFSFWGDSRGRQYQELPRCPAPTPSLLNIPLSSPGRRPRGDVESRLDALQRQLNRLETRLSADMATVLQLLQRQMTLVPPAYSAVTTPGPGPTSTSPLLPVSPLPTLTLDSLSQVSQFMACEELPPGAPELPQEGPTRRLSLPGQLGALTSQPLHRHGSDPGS
CYP2D6, sequence (P10635 whole entry): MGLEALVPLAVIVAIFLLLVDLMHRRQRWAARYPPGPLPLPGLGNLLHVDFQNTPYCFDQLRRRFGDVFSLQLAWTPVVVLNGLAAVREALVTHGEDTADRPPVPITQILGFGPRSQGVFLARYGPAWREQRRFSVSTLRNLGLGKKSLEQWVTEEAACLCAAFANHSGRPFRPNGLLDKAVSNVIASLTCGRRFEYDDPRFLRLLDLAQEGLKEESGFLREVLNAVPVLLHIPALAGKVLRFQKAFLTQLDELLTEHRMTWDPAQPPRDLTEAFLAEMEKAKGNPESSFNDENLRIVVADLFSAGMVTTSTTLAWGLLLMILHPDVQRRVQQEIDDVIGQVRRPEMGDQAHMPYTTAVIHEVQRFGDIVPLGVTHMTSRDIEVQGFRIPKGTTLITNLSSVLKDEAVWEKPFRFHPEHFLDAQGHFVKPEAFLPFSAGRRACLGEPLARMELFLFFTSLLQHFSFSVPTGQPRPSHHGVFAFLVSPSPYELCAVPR
CYP3A4, sequence (P08684 whole entry): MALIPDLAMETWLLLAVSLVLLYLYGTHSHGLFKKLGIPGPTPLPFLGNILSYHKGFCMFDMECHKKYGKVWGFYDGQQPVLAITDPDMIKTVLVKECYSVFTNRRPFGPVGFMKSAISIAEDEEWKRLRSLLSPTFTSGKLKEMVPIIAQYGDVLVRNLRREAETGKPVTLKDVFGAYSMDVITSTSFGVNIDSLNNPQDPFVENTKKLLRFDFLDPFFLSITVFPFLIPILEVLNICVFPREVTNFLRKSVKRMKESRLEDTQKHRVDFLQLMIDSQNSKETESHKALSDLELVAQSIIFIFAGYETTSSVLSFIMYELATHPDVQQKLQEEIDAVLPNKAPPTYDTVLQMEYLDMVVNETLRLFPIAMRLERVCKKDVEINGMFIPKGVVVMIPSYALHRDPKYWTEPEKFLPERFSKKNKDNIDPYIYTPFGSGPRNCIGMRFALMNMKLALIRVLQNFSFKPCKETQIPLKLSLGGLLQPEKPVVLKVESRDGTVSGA

## Cc1noc(C)c1Cn1cc(N2C(=O)N(Cc3cccc(O)c3)C(C)(C)C2=O)cn1 [S7958, 3-(1-((3,5-dimethylisoxazol-4-yl)methyl)-1H-pyrazol-4-yl)-1-(3-hydroxybenzyl)-5,5-dimethylimidazolidine-2,4-dione]
[1]
  significant responses (≥50% inhibition or stimulation): No significant responses
hERG
  inhibition at 10 µM: < 10%
CYP1A2
  inhibition at 10 µM: 16%
CYP2C9 [2]
  inhibition at 10 µM: 62%
CYP2C19
  inhibition at 10 µM: 17%
CYP2D6
  inhibition at 10 µM: 17%
CYP3A4
  inhibition at 10 µM: 12%
CYP2C9 [3]
  IC50: 8.8 µM
CYP2C9 [3]; 30 min preincubation ±NADPH
  time- or metabolism-dependent inhibition: no evidence of either time- or metabolism-dependent inhibition
[4]
  maximum concentration in plasma: 5.2 ± 7.1 ng/mL
[5]
  Reverse mutation (in vitro), Result: Negative
[6]; 10, 30, 100 mg/kg bw/day food ad-mix, both sexes
  NOAEL: 100 mg/kg bw/day
[6]; up to 100 mg/kg bw/day
  Findings: No test-article related findings
[7]; Day 29, 10 mg/kg bw/day, F
  Peripheral Blood Mean Conc. Ratio: 1
[7]; Day 29, 10 mg/kg bw/day, M
  Peripheral Blood Mean Conc. Ratio: 1
[7]; Day 29, 30 mg/kg bw/day, F
  Peripheral Blood Mean Conc. Ratio: 3.6
[7]; Day 29, 30 mg/kg bw/day, M
  Peripheral Blood Mean Conc. Ratio: 4.1
[7]; Day 29, 100 mg/kg bw/day, F
  Peripheral Blood Mean Conc. Ratio: 7.4
[7]; Day 29, 100 mg/kg bw/day, M
  Peripheral Blood Mean Conc. Ratio: 41.5
[7]; female, 10 mg/kg bw/day
  concentration at 29 day: 18.4 ng/mL
[7]; female, 30 mg/kg bw/day
  concentration at 29 day: 66.7 ng/mL
[7]; female, 100 mg/kg bw/day
  concentration at 29 day: 136 ng/mL
[7]; male, 10 mg/kg bw/day
  concentration at 29 day: 0.441 ng/mL
[7]; male, 30 mg/kg bw/day
  concentration at 29 day: 1.79 ng/mL
[7]; male, 100 mg/kg bw/day
  concentration at 29 day: 18.3 ng/mL
[7]; 10 mg/kg bw/day, F
  Hepatic Portal Vein Blood Mean Conc.: 19.4 ng/mL
  Hepatic Portal Vein Blood Mean Conc. Ratio: 1
[7]; 10 mg/kg bw/day, M
  Hepatic Portal Vein Blood Mean Conc.: 24.4 ng/mL
  Hepatic Portal Vein Blood Mean Conc. Ratio: 1
[7]; 30 mg/kg bw/day, F
  Hepatic Portal Vein Blood Mean Conc.: 85.0 ng/mL
  Hepatic Portal Vein Blood Mean Conc. Ratio: 4.4
[7]; 30 mg/kg bw/day, M
  Hepatic Portal Vein Blood Mean Conc.: 68.2 ng/mL
  Hepatic Portal Vein Blood Mean Conc. Ratio: 2.8
[7]; 100 mg/kg bw/day, F
  Hepatic Portal Vein Blood Mean Conc.: 334 ng/mL
  Hepatic Portal Vein Blood Mean Conc. Ratio: 17.2
[7]; 100 mg/kg bw/day, M
  Hepatic Portal Vein Blood Mean Conc.: 345 ng/mL
  Hepatic Portal Vein Blood Mean Conc. Ratio: 14.1
[8]
  NOAEL of 100 mg/kg bw/day as multiple of estimated dietary exposure: 1500 times
[9]
  IC50: 0.073 µM

Reference: publication PMC5615838 (Toxicology Reports, 2016)
